Measurements reported in paper PMC3904496 (Cancer chemotherapy and pharmacology, 2012).
Where two headings read alike, the source gives them in different places.

What was measured:
HIV = details: cited from earlier work
[1] = Steady-state plasma pharmacokinetics, phase I trial; format: in vivo, human; details: for Mean peak plasma level: steady state; for AUC: po
Summary of the method: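 Liposarcoma patients took oral test compound twice daily with food. On day 8 of cycle 1, EDTA blood was drawn predose and 0.5–8 h post-dose, iced, spun within 1 h and stored as plasma at ≤ –20 °C. Parent and active metabolite were extracted by protein precipitation/organic extraction (reserpine internal standard) and quantified by LC–MS/MS in positive-ion MRM. Non-compartmental Cmax/Tmax; linear/log trapezoidal AUC.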

liposarcoma [2] = details: cited from earlier work
liposarcoma xenograft = details: murine liposarcoma xenograft; cited from earlier work
liposarcoma [3] = details: cited from earlier work; remark: listed apart in the source
liposarcoma [4] = experiment: Tumor response by RECIST in subjects with liposarcoma; format: in vivo, human
SREBP-1 = details: in the absence of increased gene expression; cited from earlier work
[5] = RECIST, 20 subjects, all dose levels

## Cc1c(O)cccc1C(=O)N[C@@H](CSc1ccccc1)[C@H](O)CN1C[C@H]2CCCC[C@H]2C[C@H]1C(=O)NC(C)(C)CO [M8]
HIV
  activity in suppressing HIV replication relative to parent drug: as pharmacologically active as the parent drug
[1]; 3,000 mg nelfinavir twice daily
  time to peak plasma concentration: 4 to 6 h
[1]; 4,250 mg nelfinavir twice daily
  time to peak plasma concentration: 2 h
Liposarcoma [2]
  anticancer activity relative to parent molecule: comparable to its parent molecule

## Cc1c(O)cccc1C(=O)N[C@@H](CSc1ccccc1)[C@H](O)CN1C[C@H]2CCCC[C@H]2C[C@H]1C(=O)NC(C)(C)C [nelfinavir]
Liposarcoma xenograft
  effect on tumor growth: inhibition of tumor growth
Course 1, Grade 1
  Acute toxicity count: Blood/bone marrow, Hemoglobin: 3
  Acute toxicity count: Blood/bone marrow, Leukocytes (total WBC): 2
  Acute toxicity count: Blood/bone marrow, Other: 1
  Acute toxicity count: Blood/bone marrow, Platelets: 1
  Acute toxicity count: Cardiac arrhythmia ventricular arrhythmia: 1
  Acute toxicity count: Laboratory, Bicarbonate, serum-low: 1
  Acute toxicity count: Laboratory, Cholesterol, serum-high: 2
  Acute toxicity count: Laboratory, Glucose, serum-high: 1
  Acute toxicity count: Laboratory, Potassium, serum-low: 2
  Acute toxicity count: Laboratory, Triglyceride, serum-high: 2
Course 1, Grade 2
  Acute toxicity count: Blood/bone marrow, Hemoglobin: 1
  Acute toxicity count: Blood/bone marrow, Lymphopenia: 1
  Acute toxicity count: Laboratory, Glucose, serum-high: 1
Course 1, Grade 3
  Acute toxicity count: Laboratory, Lipase: 1
Subsequent courses, Grade 1
  Acute toxicity count: Blood/bone marrow, Hemoglobin: 2
  Acute toxicity count: Blood/bone marrow, Lymphopenia: 1
  Acute toxicity count: Blood/bone marrow, Platelets: 1
Subsequent courses, Grade 2
  Acute toxicity count: Blood/bone marrow, Hemoglobin: 2
  Acute toxicity count: Blood/bone marrow, Neutrophils: 1
human, in vivo
  Acute toxicity count: Blood/bone marrow, Leukocytes (total WBC): 1
  Acute toxicity count: Constitutional, Fatigue: 1
  Acute toxicity count: Constitutional, Weight loss: 1
  Acute toxicity count: Dermatology/skin, Other: 1
  Acute toxicity count: Dermatology/skin, Rash/desquamation: 1
  Acute toxicity count: Gastrointestinal, Anorexia: 1
  Acute toxicity count: Gastrointestinal, Diarrhea: 7
  Acute toxicity count: Gastrointestinal, Nausea: 1
  Acute toxicity count: Gastrointestinal, Vomiting: 1
  Acute toxicity count: Laboratory, ALT, SGPT: 1
  Acute toxicity count: Laboratory, AST, SGOT: 1
  Acute toxicity count: Laboratory, Alkaline phosphatase: 2
  Acute toxicity count: Laboratory, Glucose, serum-high: 3
  Acute toxicity count: Laboratory, Potassium, serum-low: 1
  Acute toxicity count: Laboratory, Triglyceride, serum-high: 2
  Acute toxicity count: Neurology dizziness: 1
  Acute toxicity count: Pain: 2
  Acute toxicity count: Pulmonary dyspnea: 1
  Acute toxicity count: Pulmonary, Hypoxia: 1
  Acute toxicity count: Pulmonary, Other: 1
human, in vivo, 28 days
  Acute toxicity count: Constitutional, Fatigue: 1
  Acute toxicity count: Dermatology/skin, Other: 1
  Acute toxicity count: Dermatology/skin, Rash/desquamation: 1
  Acute toxicity count: Gastrointestinal, Diarrhea: 2
  Acute toxicity count: Gastrointestinal, Nausea: 2
  Acute toxicity count: Gastrointestinal, Vomiting: 1
  Acute toxicity count: Hemorrhage/bleeding: 1
  Acute toxicity count: Hepatobiliary/pancreatitis: 1
  Acute toxicity count: Laboratory, ALT, SGPT: 3
  Acute toxicity count: Laboratory, AST, SGOT: 3
  Acute toxicity count: Laboratory, Album, serum-low: 1
  Acute toxicity count: Lymphatics/limb edema: 1
Up to dose Level 5 (4,250 mg twice daily)
  MTD: not reached
Liposarcoma [3]
  potency rank among HIV PIs in clonogenic assays: most potent HIV PI identified
Liposarcoma [4]; [5]
  subjects with CT partial response (PR): 1
  subjects with progressive disease at initial evaluation: 13
  subjects with reduction in tumor size, but less than a PR: 1
Liposarcoma [4]; of 20 subjects
  clinical benefit (complete response, PR, plus SD): 30%
  subjects with clinical benefit (complete response, PR, plus SD): 6
[1]; Level 4, 3,000 mg twice daily oral, six subjects
  Mean peak plasma level: 7.3 mg/L
[1]; Level 5, 4,250 mg twice daily oral, three subjects
  Mean peak plasma level: 6.3 mg/L
[1]; human, plasma, oral, 4250 mg twice daily
  Tmax: 2 h
[1]; human, plasma, 3000 mg twice daily
  AUC: 60900 ng·h/mL
[1]; human, plasma, 4250 mg twice daily
  AUC: 37700 ng·h/mL
Liposarcoma [2]
  range where anticancer activity was demonstrated in vitro: 5 to 10 µM
SREBP-1
  precursor SREBP-1 protein expression: dose-dependent increase
